Data: ChEMBL document CHEMBL2311528, “Synthesis of spirolactone-type diterpenoid derivatives from kaurene-type oridonin with improved antiproliferative effects and their apoptosis-inducing activity in human hepatoma Bel-7402 cells” (Eur J Med Chem, 2013)

Experiments:
Bel-7402 [1] = assay: Antiproliferative activity against human Bel7402 cells assessed as growth inhibition by MTT assay; assay type: functional, cell-based
Summary of the method: (§1)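 Cells treated in triplicate over a range of concentrations at 37 °C in humidified 5% CO2. At 72 h, MTT (5 mg/mL) was added for 4 h, followed by DMSO solubilisation and OD at 490 nm. IC50 is the concentration giving 50% growth inhibition, reported as mean ± S.D. of three independent experiments.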

[2] = Antiproliferative activity against human CaEs17 cells assessed as growth inhibition by MTT assay; assay type: functional, cell-based; summary of the method: as §1
MGC-803 [3] = assay: Antiproliferative activity against human MGC803 cells assessed as growth inhibition by MTT assay; assay type: functional, cell-based; summary of the method: as §1
K562 [4] = assay: Antiproliferative activity against human K562 cells assessed as growth inhibition by MTT assay; assay type: functional, cell-based
Summary of the method: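 K562 cells in log phase seeded at 5 × 10⁴ cells/mL and treated in triplicate across a 0.39–100 range. Cultures were kept at 37 °C in humidified 5% CO2. At 72 h, MTT (5 mg/mL) was added for 4 h, formazan was dissolved in DMSO, and OD was read at 490 nm. IC50 is the concentration giving 50% growth inhibition, reported as mean ± S.D. of three independent experiments.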

[5] = target: Glutathione S-transferase P (Homo sapiens) (UniProt P09211); assay: Inhibition of glutathione S-transferase pi in human Bel7402 cell lysates at 40 uM using CDNB and GSH as substrates by spectrophotometry; conditions: Bel-7402
Bel-7402 [6] = assay: Induction of cell cycle arrest in human Bel7402 cells assessed as accumulation at G2/M phase at 1 uM incubated for 48 hrs by propidium iodide staining based flow cytometry (reference value: 4.75%); assay type: functional
Summary of the method: (§2)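 Bel-7402 seeded at 5.0 × 10³ cells/well and grown 24 h at 37 °C. Exponentially growing cells were treated for 48 h, alongside untreated and DMSO-solvent controls. Cells were then centrifuged, fixed overnight in 70% ethanol at 4 °C, and analysed by flow cytometry for phase distribution.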

Bel-7402 [7] = assay: Induction of cell cycle arrest in human Bel7402 cells assessed as accumulation at S phase at 1 uM incubated for 48 hrs by propidium iodide staining based flow cytometry (reference value: 31.89%); assay type: functional; summary of the method: as §2
Bel-7402 [8] = assay: Induction of cell cycle arrest in human Bel7402 cells assessed as accumulation at G1 phase at 1 uM incubated for 48 hrs by propidium iodide staining based flow cytometry (reference value: 63.86%); assay type: functional; summary of the method: as §2
Bel-7402 [9] = assay: Induction of cell cycle arrest in human Bel7402 cells assessed as accumulation at G2/M phase at 0.8 uM incubated for 48 hrs by propidium iodide staining based flow cytometry (reference value: 4.75%); assay type: functional; summary of the method: as §2
Bel-7402 [10] = assay: Induction of cell cycle arrest in human Bel7402 cells assessed as accumulation at S phase at 0.8 uM incubated for 48 hrs by propidium iodide staining based flow cytometry (reference value: 31.89%); assay type: functional; summary of the method: as §2
Bel-7402 [11] = assay: Induction of cell cycle arrest in human Bel7402 cells assessed as accumulation at G1 phase at 0.8 uM incubated for 48 hrs by propidium iodide staining based flow cytometry (reference value: 63.86%); assay type: functional; summary of the method: as §2
Bel-7402 [12] = assay: Induction of cell cycle arrest in human Bel7402 cells assessed as accumulation at G2/M phase at 0.6 uM incubated for 48 hrs by propidium iodide staining based flow cytometry (reference value: 4.75%); assay type: functional; summary of the method: as §2
Bel-7402 [13] = assay: Induction of cell cycle arrest in human Bel7402 cells assessed as accumulation at S phase at 0.6 uM incubated for 48 hrs by propidium iodide staining based flow cytometry (reference value: 31.89%); assay type: functional; summary of the method: as §2
Bel-7402 [14] = assay: Induction of cell cycle arrest in human Bel7402 cells assessed as accumulation at G1 phase at 0.6 uM incubated for 48 hrs by propidium iodide staining based flow cytometry (reference value: 63.86%); assay type: functional; summary of the method: as §2
Bel-7402 [15] = assay: Induction of apoptosis in human Bel7402 cells assessed as necrotic cells level at 1 uM incubated for 3 days by Annexin-V and propidium iodide double staining based flow cytometry (reference value: 0.5%); assay type: functional
Bel-7402 [16] = assay: Induction of apoptosis in human Bel7402 cells assessed as late apoptotic cells level at 1 uM incubated for 3 days by Annexin-V and propidium iodide double staining based flow cytometry (reference value: 2.4%); assay type: functional
Bel-7402 [17] = assay: Induction of apoptosis in human Bel7402 cells assessed as early apoptotic cells level at 1 uM incubated for 3 days by Annexin-V and propidium iodide double staining based flow cytometry (reference value: 4.5%); assay type: functional
Bel-7402 [18] = assay: Induction of apoptosis in human Bel7402 cells assessed as viable cells level at 1 uM incubated for 3 days by Annexin-V and propidium iodide double staining based flow cytometry (reference value: 92.6%); assay type: functional
Bel-7402 [19] = assay: Induction of apoptosis in human Bel7402 cells assessed as necrotic cells level at 0.8 uM incubated for 3 days by Annexin-V and propidium iodide double staining based flow cytometry (reference value: 0.5%); assay type: functional
Bel-7402 [20] = assay: Induction of apoptosis in human Bel7402 cells assessed as late apoptotic cells level at 0.8 uM incubated for 3 days by Annexin-V and propidium iodide double staining based flow cytometry (reference value: 2.4%); assay type: functional
Bel-7402 [21] = assay: Induction of apoptosis in human Bel7402 cells assessed as early apoptotic cells level at 0.8 uM incubated for 3 days by Annexin-V and propidium iodide double staining based flow cytometry (reference value: 4.5%); assay type: functional
Bel-7402 [22] = assay: Induction of apoptosis in human Bel7402 cells assessed as viable cells level at 0.8 uM incubated for 3 days by Annexin-V and propidium iodide double staining based flow cytometry (reference value: 92.6%); assay type: functional
Bel-7402 [23] = assay: Induction of apoptosis in human Bel7402 cells assessed as necrotic cells level at 0.6 uM incubated for 3 days by Annexin-V and propidium iodide double staining based flow cytometry (reference value: 0.5%); assay type: functional
Bel-7402 [24] = assay: Induction of apoptosis in human Bel7402 cells assessed as late apoptotic cells level at 0.6 uM incubated for 3 days by Annexin-V and propidium iodide double staining based flow cytometry (reference value: 2.4%); assay type: functional
Bel-7402 [25] = assay: Induction of apoptosis in human Bel7402 cells assessed as early apoptotic cells level at 0.6 uM incubated for 3 days by Annexin-V and propidium iodide double staining based flow cytometry (reference value: 4.5%); assay type: functional
Bel-7402 [26] = assay: Induction of apoptosis in human Bel7402 cells assessed as viable cells level at 0.6 uM incubated for 3 days by Annexin-V and propidium iodide double staining based flow cytometry (reference value: 92.6%); assay type: functional
Bel-7402 [27] = assay: Potency index, ratio of IC50 for oridonin to IC50 for test compound against human Bel7402 cells; assay type: functional
[28] = Potency index, ratio of IC50 for oridonin to IC50 for test compound against human CaEs17 cells; assay type: functional
MGC-803 [29] = assay: Potency index, ratio of IC50 for oridonin to IC50 for test compound against human MGC803 cells; assay type: functional
K562 [30] = assay: Potency index, ratio of IC50 for oridonin to IC50 for test compound against human K562 cells; assay type: functional

Glutathione S-transferase P (Homo sapiens), sequence (P09211 2-210 limits assumed): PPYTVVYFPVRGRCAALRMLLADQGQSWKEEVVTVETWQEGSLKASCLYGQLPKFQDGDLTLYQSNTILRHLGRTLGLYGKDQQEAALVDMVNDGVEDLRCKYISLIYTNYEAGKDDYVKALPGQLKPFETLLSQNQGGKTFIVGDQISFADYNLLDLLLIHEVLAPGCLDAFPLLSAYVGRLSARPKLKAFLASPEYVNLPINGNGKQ

## C=C1C(=O)[C@@]23C(=O)OC[C@]4([C@@H](OC(C)=O)CCC(C)(C)[C@H]4C=O)[C@@H]2CC[C@H]1[C@H]3OC(=O)c1ccc(OC)cc1
Bel-7402 [1]
  IC50: 2470 nM
[2]
  IC50: 1960 nM
MGC-803 [3]
  IC50: 2530 nM
K562 [4]
  IC50: 1920 nM

## C=C1C(=O)[C@@]23C(=O)OC[C@]4([C@@H](OC(C)=O)CCC(C)(C)[C@H]4C=O)[C@@H]2CC[C@H]1[C@H]3OC(C)=O
[5]
  inhibition: 7.08%
Bel-7402 [1]
  IC50: 3960 nM
[2]
  IC50: 2800 nM
MGC-803 [3]
  IC50: 3470 nM
K562 [4]
  IC50: 1740 nM

## C=C1C(=O)[C@@]23C(=O)OC[C@]4([C@@H](OC(C)=O)CCC(C)(C)[C@H]4C=O)[C@@H]2CC[C@H]1[C@H]3OC(=O)c1ccc(Cl)cc1
Bel-7402 [1]
  IC50: 1510 nM
[2]
  IC50: 1250 nM
MGC-803 [3]
  IC50: 1730 nM
K562 [4]
  IC50: 870 nM

## C=C1C(=O)[C@@]23C(=O)OC[C@]4([C@@H](OC(C)=O)CCC(C)(C)[C@H]4C=O)[C@@H]2CC[C@H]1[C@H]3OC(=O)CCCC
Bel-7402 [1]
  IC50: 3640 nM
[2]
  IC50: 2850 nM
MGC-803 [3]
  IC50: 2490 nM
K562 [4]
  IC50: 1560 nM

## C=C1C(=O)[C@@]23C(=O)OC[C@]4([C@@H](OC(C)=O)CCC(C)(C)[C@H]4C=O)[C@@H]2CC[C@H]1[C@H]3OC(=O)c1ccc([N+](=O)[O-])cc1
Bel-7402 [1]
  IC50: 1740 nM
[2]
  IC50: 1600 nM
MGC-803 [3]
  IC50: 1980 nM
K562 [4]
  IC50: 1140 nM

## C=C1C(=O)[C@@]23C(=O)OC[C@]4([C@@H](OC(C)=O)CCC(C)(C)[C@H]4C=O)[C@@H]2CC[C@H]1[C@H]3OC(=O)c1ccc(C)cc1
Bel-7402 [1]
  IC50: 2090 nM
[2]
  IC50: 1830 nM
MGC-803 [3]
  IC50: 1900 nM
K562 [4]
  IC50: 1310 nM

## C=C1C(=O)[C@@]23C(=O)OC[C@]4([C@@H](OC(C)=O)CCC(C)(C)[C@H]4C=O)[C@@H]2CC[C@H]1[C@H]3OC(=O)c1ccc(C(F)(F)F)cc1
Bel-7402 [1]
  IC50: 5090 nM
[2]
  IC50: 9160 nM
MGC-803 [3]
  IC50: 5540 nM
K562 [4]
  IC50: 3150 nM

## C=C1C(=O)[C@@]23C(=O)OC[C@]4([C@@H](OC(C)=O)CCC(C)(C)[C@H]4C=O)[C@@H]2CC[C@H]1[C@H]3OC(=O)CC
Bel-7402 [1]
  IC50: 3780 nM
[2]
  IC50: 2770 nM
MGC-803 [3]
  IC50: 3220 nM
K562 [4]
  IC50: 1500 nM

## C=C1C(=O)[C@@]23C(=O)OC[C@]4([C@@H](OC(C)=O)CCC(C)(C)[C@H]4C=O)[C@@H]2CC[C@H]1[C@H]3OC(=O)c1ccccc1
Bel-7402 [1]
  IC50: 3050 nM
[2]
  IC50: 1990 nM
MGC-803 [3]
  IC50: 2180 nM
K562 [4]
  IC50: 1400 nM

## CC(=O)O[C@H]1C(=O)[C@@]2(C)[C@H]([C@H](OC(=O)c3ccccc3)[C@]3(O)C[C@H](OC(=O)[C@H](O)[C@@H](NC(=O)c4ccccc4)c4ccccc4)C(C)=C1C3(C)C)[C@]1(OC(C)=O)CO[C@@H]1C[C@@H]2O [PACLITAXEL]
[2]
  IC50: 430 nM

## C=C1C(=O)[C@@]23C(=O)OC[C@]4([C@@H](OC(C)=O)CCC(C)(C)[C@H]4C=O)[C@@H]2CC[C@H]1[C@H]3OC(=O)c1ccccc1Cl
Bel-7402 [6]
  Activity: 92.16%
Bel-7402 [7]
  Activity: 0%
Bel-7402 [8]
  Activity: 7.84%
Bel-7402 [9]
  Activity: 53.3%
Bel-7402 [10]
  Activity: 5.28%
Bel-7402 [11]
  Activity: 41.69%
Bel-7402 [12]
  Activity: 23.2%
Bel-7402 [13]
  Activity: 20.73%
Bel-7402 [14]
  Activity: 56.07%
Bel-7402 [15]
  Activity: 0.6%
Bel-7402 [16]
  Activity: 12.4%
Bel-7402 [17]
  Activity: 21%
Bel-7402 [18]
  Activity: 66%
Bel-7402 [19]
  Activity: 0.3%
Bel-7402 [20]
  Activity: 9.3%
Bel-7402 [21]
  Activity: 9.6%
Bel-7402 [22]
  Activity: 80.9%
Bel-7402 [23]
  Activity: 0.1%
Bel-7402 [24]
  Activity: 3.8%
Bel-7402 [25]
  Activity: 8.8%
Bel-7402 [26]
  Activity: 87.2%
[5]
  inhibition: 0%
Bel-7402 [27]
  Ratio IC50: 5
[28]
  Ratio IC50: 18
MGC-803 [29]
  Ratio IC50: 4
K562 [30]
  Ratio IC50: 12
Bel-7402 [1]
  IC50: 1390 nM
[2]
  IC50: 600 nM
MGC-803 [3]
  IC50: 1280 nM
K562 [4]
  IC50: 390 nM
